# INS promoter inh: TRM-6 insulin promoter activity inhibition; TRM-6 cells (human fetal islet line), insulin promoter-eGFP reporter, imaging; reporter expression induced with tamoxifen; inhibition, % at 2 µM; 0.9% of 130,000 active; AID 1273;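 active = inhibition above the mean plus 3 SD, with well images judged a real hit on visual review, cut at about 60% in these data, passing the limit was not always enough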
# NPY-Y2 PAM-ag: potentiators or agonists of human neuropeptide Y receptor Y2. P49146. 0.45% of 220,000 active. cells expressing NPY-Y2, potentiator/agonist read-out. AID 1359. activation, % at 3.6 µM; in the data active = activation above about 27%;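 also: cells stimulated with NPY near EC25 plus isoproterenol at EC100; 0% = vehicle plus submaximal agonist and 100% = vehicle plus saturating agonist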
# NPY Y2 blocker: NPY-Y2 (human) receptor antagonism | P49146 | NPY-Y2 expressing cells, antagonist mode | inhibition, % at 2.7 µM | 0.99% of 140,000 active | AID 793; in the data active = inhibition above about 17%;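 also: 0% = vehicle with agonist challenge and 100% = reference antagonist with challenge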
# NPY Y1 blocker: blocks the human neuropeptide Y Y1 receptor; inhibition, % at 3.6 µM; 1% of 200,000 active; HEK293-CNG Y1 cells, membrane potential fluorescence; NPY at EC95, then isoproterenol; P25929;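 active = inhibition above the campaign mean inhibition of all tested compounds plus 3 SD, cut at about 20% in these data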;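 also: 0% = DMSO wells given NPY plus isoproterenol and 100% = isoproterenol alone without NPY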
# Target sequence (P25929 whole entry, looked up): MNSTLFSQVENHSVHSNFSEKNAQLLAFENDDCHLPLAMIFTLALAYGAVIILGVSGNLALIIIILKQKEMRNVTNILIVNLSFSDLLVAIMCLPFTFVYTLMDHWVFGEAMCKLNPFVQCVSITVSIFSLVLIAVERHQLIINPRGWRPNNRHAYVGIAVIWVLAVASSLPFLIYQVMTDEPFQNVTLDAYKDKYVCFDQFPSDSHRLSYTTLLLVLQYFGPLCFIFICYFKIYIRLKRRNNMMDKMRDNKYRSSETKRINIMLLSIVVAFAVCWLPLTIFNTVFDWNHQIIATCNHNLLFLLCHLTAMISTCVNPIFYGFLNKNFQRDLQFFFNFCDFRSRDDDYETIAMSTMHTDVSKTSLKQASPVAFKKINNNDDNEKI
#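 material = HEK293 cells with Y1 receptor plus CNG channel | also added = NPY 25 nM then isoproterenol 1 µM plus Ro 20-1724 25 µM | schedule = dye 3 h, compound 60 min room temperature, stimulation 45 min | measured by = membrane potential fluorescence | benchmarks = high control isoproterenol alone, low control NPY with isoproterenol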
# RAM network inh: blocks the yeast RAM network; S. cerevisiae dse1pr::URA3 reporter, 5-FOA growth OD615, 2 d; analog-sensitive cbk1-as2 kinase mutant strain; inhibition, % at 50 µM; 1.8% of 190,000 active; AID 868;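 active = inhibition above a set limit, 3 SD over mean compound inhibition, cut at about 8.4% in these data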;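 also: 0% = DMSO-only wells with no growth and 100% = 10 µM 1-NA-PP1 full growth; inhibition rescues growth on 5-FOA so higher OD means more RAM inhibition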
# NPY1 pot ag: human NPY-Y1 potentiation or agonism, primary screen. P25929. NPY-Y1 expressing cells, potentiator/agonist activation. activation, % at 3.6 µM. 0.37% of 220,000 active. AID 1304; in the data active = activation above about 33%, passing the limit was not always enough;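 also: cells stimulated with NPY at EC10 then isoproterenol at EC100; 0% = low agonist plus stimulus and 100% = saturating agonist plus stimulus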
# NPY-Y1 confirm: human NPY-Y1 potentiation or agonism, confirmation; shares compounds with NPY1 pot ag; cell-based NPY-Y1 potentiator/agonist assay; activation, % at 3.6 µM; 20% of 280 active; in the data active = activation above about 45%;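 also: cells challenged with NPY at its EC10 plus isoproterenol stimulus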
# NPY-Y2 counter: NPY-Y2 potentiation or agonism as NPY-Y1 counter-screen | AID 1649 | HEK293-CNG cells, membrane-potential fluorescence (FLIPR), 1536-well | 20% of 280 active | activation, % at 3.6 µM | shares compounds with NPY1 pot ag; in the data active = activation above about 33%
# NPY-Y1 agonist: counter-screen for NPY-Y1 potentiators: agonists of human NPY-Y1 | shares compounds with NPY1 pot ag | AID 1697 | HEK293 Y1-CNGC, membrane potential fluorescence, agonist mode | 50% of 280 active | activation, % at 3.6 µM;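 active = percent activation above the mean of DMSO-only control wells plus 3 SD of those wells, cut at about 18% in these data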;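 also: cells challenged with isoproterenol plus Ro 20-1724 with no NPY in test wells; Y1 agonism lowers isoproterenol-driven cAMP and reduces probe fluorescence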
# NPY-Y2 ag: human NPY-Y2 agonism as NPY-Y1 counter-screen; shares compounds with NPY1 pot ag; HEK293 Y2-CNGC, membrane potential fluorescence, agonist mode; activation, % at 3.6 µM; 67% of 280 active; AID 1698;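 active = activation above the solvent-only control wells' mean plus 3 SD, cut at about 11% in these data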;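 also: 0% = DMSO with isoproterenol and 100% = 40 nM NPY maximal response; agonism lowers cAMP so well fluorescence drops in active wells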
# CNGC counter: counter-screen for NPY-Y1 potentiators or agonists: CNG channel inhibitors; HEK293-CNG parental, isoproterenol cAMP, membrane potential fluorescence; inhibition, % at 3.6 µM; 42% of 280 active; shares compounds with NPY1 pot ag;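 active = inhibition above the mean of stimulated solvent-only control wells plus 3 SD, cut at about 22% in these data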;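 also: 0% = isoproterenol-stimulated DMSO wells and 100% = unstimulated DMSO wells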
# The depositor's hits bear a star; / = no result given. Only some compounds are listed: those with a hit (about 3.8% of all), similar ones and a draw of the others.
SMILES,INS promoter inh,NPY-Y2 PAM-ag,NPY Y2 blocker,NPY Y1 blocker,RAM network inh,NPY1 pot ag,NPY-Y1 confirm,NPY-Y2 counter,NPY-Y1 agonist,NPY-Y2 ag,CNGC counter
[O-]/C(=C(\C(=S)Nc1ccc(SC(F)F)cc1)[n+]1ccccc1)c1cc(Cl)ccc1Cl,/,26,/,-12,3,47*,62*,35*,38*,25*,49*
CCc1ccc(NC(=O)C(C)OC(=O)c2ccc(NS(=O)(=O)c3ccc(C)c([N+](=O)[O-])c3)cc2)cc1 (stereo not given),-38,19,-3,-12,4,42*,24,10,16,12*,23*
CC1(C)CC2CC(C)(CN2C(=O)c2ccc([N+](=O)[O-])cc2[N+](=O)[O-])C1 (stereo not given),/,-17,/,-3,1,6,/,/,/,/,/
O=C(NC1CC1)C1=C[C@@H](c2ccc3c(c2)OCO3)C[C@@H](OCc2ccc(CO)cc2)O1,/,-2,/,-3,2,7,/,/,/,/,/
CCN(CC)c1ccc(/C=C(/C#N)c2nc3ccc(C)cc3[nH]2)c(OC(C)C)c1,-245,32,-5,-3,0,44*,52*,38*,28*,45*,30*
Cc1onc(-c2c(Cl)cccc2Cl)c1NC(=O)NN(C)c1ccc([N+](=O)[O-])cn1,/,9,/,/,/,11,/,/,/,/,/
COc1cc(OC)cc(-c2nnc(SCC(=O)N3CCCc4ccccc43)o2)c1,-29,-30,4,8,2,-3,/,/,/,/,/
OCCC1CN(CC#Cc2ccccc2)CCN1C1CCCC1 (stereo not given),/,-8,/,3,2,102*,-7,-2,-7,-4,-1
COCC(=O)Nc1ccc(S(=O)(=O)Nc2ccccn2)cc1,/,6,/,-3,0,-9,/,/,/,/,/
CC(OC(=O)c1ccc(NS(=O)(=O)c2ccc3[nH]c(=O)[nH]c3c2)cc1)C(=O)Nc1ccc(Cl)cc1 (stereo not given),/,-23,/,3,3,67*,-2,-3,-4,2,-3
CC1CC(C)CN(CCCNC(=O)c2cc3c(=O)[nH]c4ccccc4c3n2C)C1 (stereo not given),/,21,/,-5,0,41*,20,20,26*,19*,9
CN(C)CCNC(=O)c1ccc(Sc2ccc(Br)cc2)c([N+](=O)[O-])c1,/,14,/,-5,0,39*,43,33*,26*,40*,30*
NCCc1nnc(SCc2ccccc2)o1,19,-2,3,8,1,-14,/,/,/,/,/
CCOC(=O)C1=C(N)OC2=C(C(=O)CC(C)(C)C2)C1c1cc(CSc2nnnn2C)cs1 (stereo not given),/,-4,/,3,1,6,/,/,/,/,/
CCOc1ccccc1NC(=O)C1C2C=CC(O2)C1C(=O)O (stereo not given),-14,11,2,1,1,57*,9,0,-9,5,-2
CN(C)S(=O)(=O)c1cccc(NC(=O)c2ccncc2)c1,37,-4,1,1,1,5,/,/,/,/,/
O=c1c(Cl)c(Cl)cnn1Cc1nnc(-c2ccccc2Br)o1,/,-5,/,-2,2,-3,/,/,/,/,/
CCC(CC)c1nn2c(N)c(/C=C3\C=Nc4ccccc43)c(=O)nc2s1,/,12,/,/,/,73*,95*,82*,97*,85*,46*
CN(C)CCCNc1cc(C(C)(C)C)nc2c(-c3ccccc3)cnn12,/,27,/,/,/,55*,41,34*,25*,20*,35*
COc1cccc(OC)c1C(=O)NNC(=O)c1cccc(COc2ccc3c(c2)CCC3)c1,4,5,5,1,1,0,/,/,/,/,/
